Calls of active or inactive are those of the source. The calls are words filed in the database; no cut-off is given here.

Experimental findings from ChEMBL document CHEMBL5712908, “A genome-wide RNAi screen reveals essential therapeutic targets of breast cancer stem cells” (2019) are described below.

Assay [1] relates to SUM-159-PT. Description: Anticancer activity against human SUM159 cells expressing BFP assessed as reduction in ALDHbr cell at 50 nM by LSR2 cytometer analysis. The format is functional.
Assay [2] has as its system SUM-159-PT. Description: Synergistic anticancer activity against human SUM159 cells assessed as decrease in primary tumor sphere formation at 62 nM incubated for 72 hrs in presence of salinomycin by Extreme limiting dilution analysis. The format is functional. In a few lines: (§1)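 72 h adherent pretreatment (Sal/JQ1 62 nM/62 nM; docetaxel added at 2 nM where used), then single cells plated in ultra-low attachment 96-well plates in serum-free mammary epithelium basal medium at 25/10/5/3/2/1 cells/well (18–36 wells/condition). Wells with ≥1 sphere after 10 days scored positive; sphere-forming frequency by ELDA. Secondary spheres from dissociated primary spheres. n = 4; pairwise chi-square.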

Assay [3] relates to Breast cancer cell line. Description: Synergistic antitumor activity against human CRCM434 negative breast cancer cells orthotopically xenografted in NSG mouse model of PDX assessed as reduction in tumor volume at 50 mg/kg, ip 5 out of 7 for 2 weeks cotreated with salinomycin. It is filed as functional, organism-based. The essentials: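 Orthotopic PDX in NSG mice, 100,000 cells per fat pad, two pads per mouse; treatment from ~80 mm³ tumours with salinomycin i.p. 3 mg/kg daily 14 days, JQ1 i.p. 50 mg/kg 5 of 7 days for 2 weeks, or combination, against placebo DMSO/HPCD 10% (1:9). Tumour growth monitored; n = 10 tumours per group.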
Background: A xenograft is tissue or cells of one species grown in another, often human tumour cells in immunodeficient mice.

Assay [4] relates to Breast cancer cell line. Description: Antitumor activity against patient-derived breast cancer cells orthotopically xenografted in NSG mouse model of PDX assessed as reduction in Ki67 cells at 50 mg/kg, ip 5 out of 7 for 2 weeks by Immunostaining analysis. It is filed as functional, organism-based. Conditions: Homo sapiens. The essentials: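 Paraffin sections of PDX tumours from 2-week-treated mice. Citrate pH 6 antigen retrieval, then Ki67 immunoperoxidase staining with DAB and haematoxylin counterstain. Proportion of Ki67+ cells quantified; n = 3; t-test.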

Assay [5] concerns Breast cancer cell line. Description: Synergistic antitumor activity against patient-derived breast cancer cells orthotopically xenografted in NSG mouse model of PDX assessed as reduction in Ki67 cells at 50 mg/kg, ip 5 out of 7 for 2 weeks cotreated with salinomycin by Immunostaining analysis. The format is functional, organism-based. Conditions: Homo sapiens. The essentials: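 Paraffin sections of treated PDX tumours deparaffinised and subjected to antigen retrieval in citrate buffer pH 6. Peroxidase staining with ready-to-use Ki67 or cleaved caspase-3 antibody, DAB substrate, haematoxylin counterstain. Proportion of positive cells quantified; n = 3; t-test.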

In assay [6] the test system is Breast cancer cell line. Description: Synergistic antitumor activity against human CRCM404 negative breast cancer cells orthotopically xenografted in NSG mouse model of PDX assessed as reduction ALDHbr cells at 50 mg/kg, ip 5 out of 7 for 2 weeks cotreated with salinomycin by LSR2 cytometer analysis. The format is functional.
Another assay concerns MDA-MB-436. Description: Antitumor activity against human MDA-MB-436 cells assessed as K-score by measuring ALDHbr cells by LSR2 cytometer. It is filed as functional. In a few lines:
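Cell lines exposed for 72 h in adherent culture to a range of concentrations centred on the MTS-derived IC50. ALDHbr proportion measured by ALDEFLUOR flow cytometry (LSR2). K-score is the linear regression coefficient, on log10-transformed doses, between the untreated condition and the dose predicted to give a 50% decrease or increase in ALDHbr proportion versus control.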

For assay [7], the system named is SUM149PT. Description: Synergistic anticancer activity against human SUM149 cells assessed as decrease in docetaxel induced ALDHbr cells at 62 nM in presence of salinomycin by LSR2 cytometer analysis. The format is functional, cell-based. In a few lines: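 SUM159 or SUM149 cells treated 72 h in adherent conditions; docetaxel combined with other drugs at 2 nM; combination doses chosen from synergy distributions (Sal/JQ1 62 nM/62 nM). ALDEFLUOR staining with DEAB control, flow cytometry on LSR2. n = 8; Student's t-test; mean ± SD.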

For assay [8], the system named is Breast cancer cell line. Description: Antitumor activity against human CRCM404 negative breast cancer cells orthotopically xenografted in NSG mouse model of PDX assessed as reduction in tumor volume at 50 mg/kg, ip 5 out of 7 for 2 weeks. The format is functional, organism-based. In a few lines: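 Chemo-naïve triple-negative PDX cells injected at 100,000 per fat pad, two fat pads per NSG mouse. At ~80 mm³ tumours, mice received i.p. 3 mg/kg daily for 14 days or 50 mg/kg 5 of 7 days for 2 weeks; placebo was DMSO/HPCD 10% (1:9). Five mice (10 tumours) per group. Tumour growth monitored; after 2 weeks tumours dissociated, mouse cells excluded via anti-H2Kd, ALDHbr measured by ALDEFLUOR flow cytometry and normalised to vehicle.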

Assay [9] relates to Breast cancer cell line. Description: Synergistic antitumor activity against human CRCM404 negative breast cancer cells xenografted in NSG mouse model of PDX assessed as reduction metastasis formation in lung at 50 mg/kg, ip 5 out of 7 for 2 weeks cotreated with salinomycin. The format is functional, organism-based. In a few lines: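 Luciferase-expressing PDX cells sorted H2Kd⁻ and viable, 100,000 in 100 μl PBS injected in NSG tail vein. From the next day, salinomycin 3 mg/kg i.p. daily and/or JQ1 50 mg/kg i.p. 5 of 7 days for 2 weeks. Lungs and liver imaged by bioluminescence after i.p. luciferin 30 mg/kg; normalised photon flux; 10 mice/group; Wilcoxon test.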

Assay [10] relates to SUM149PT. Description: Anticancer activity against human SUM149 cells assessed as ALDHbr cells at 10 uM by LSR2 cytometer (reference value: 4.8%). The format is functional.
For assay [11], the system named is SUM-159-PT. Description: Induction of apoptosis in human SUM159 cells expressing ALDHbr upto 100 uM incubated for 72 hrs by ALDEFLUOR/YO-PRO-3/ Hoechst 33342 staining based high content imaging microscopic analysis. The format is functional, cell-based. In a few lines:
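SUM159 at 3,000 cells/well on collagen plates, dosed at 6, 24 and 48 h post-seeding; 0.1% DMSO negative control, cisplatin positive control. At 72 h stained 30 min at 37°C with ALDEFLUOR, YO-PRO-3 and Hoechst 33342, then imaged ice-cold. YO-PRO-3-positive nuclei (above untreated signal) counted over total cells, per ALDHbr/ALDH- subpopulation; n = 6.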

The subject of assay [12] is Breast cancer cell line. Description: Synergistic antitumor activity against human CRCM494 negative breast cancer cells orthotopically xenografted in NSG mouse model of PDX assessed as reduction ALDHbr cells at 50 mg/kg, ip 5 out of 7 for 2 weeks cotreated with salinomycin by LSR2 cytometer analysis. It is filed as functional.
The test system of assay [13] is SUM149PT. Description: Synergistic anticancer activity against human SUM149 cells assessed as decrease in docetaxel induced primary tumor sphere formation at 62 nM incubated for 72 hrs in presence of salinomycin by Extreme limiting dilution analysis. It is filed as functional, cell-based. In a few lines: as §1
The subject of assay [14] is SUM-159-PT. Description: Anticancer activity against human SUM159 cells assessed as decrease in primary tumor sphere formation incubated for 72 hrs by Extreme limiting dilution analysis. The format is functional, cell-based. The essentials: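 Cells drug-treated in adherent culture for 72 h, then plated as single cells in ultra-low attachment 96-well plates in serum-free mammary epithelium basal medium. Plating at 25/10/5/3/2/1 cells per well, 18–36 wells per condition. Wells with ≥1 sphere after 10 days scored positive. Secondary spheres were made by dissociating primary spheres. Frequency by ELDA; n = 4; pairwise chi-square test.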

The subject of assay [15] is Breast cancer cell line. Description: Synergistic antitumor activity against human reimplanted CRCM434 negative breast cancer cells orthotopically xenografted in NSG mouse model of PDX assessed as reduction tumor volume at 50 mg/kg, ip 5 out of 7 for 2 weeks cotreated with salinomycin by limiting dilation analysis. It is filed as functional, organism-based.

Regarding `Cc1sc2c(c1C)C(c1ccc(Cl)cc1)=N[C@@H](CC(=O)OC(C)(C)C)c1nnc(C)n1-2`, the “fold change (FC)” value in the assay on SUM-159-PT [1] is on record as 2; in the assay on SUM-159-PT [2], 2.4; in the assay on Breast cancer cell line [6], 2; with Breast cancer cell line [12] it was 2. Also, the outcome in the assay on Breast cancer cell line [3], in the assay on Breast cancer cell line [4], with Breast cancer cell line [5], in the assay with SUM149PT [7], in the assay on Breast cancer cell line [8] and in the assay on Breast cancer cell line [9] was Active. Besides, the result in the assay on SUM-159-PT [11], with SUM149PT [13], in the assay on SUM-159-PT [14] and in the assay with Breast cancer cell line [15] was Active. Moreover, the Activity with MDA-MB-436 is reported as -0.15; with SUM149PT [10], 5.1%.
